Ten molecules from ChEMBL document CHEMBL6182837, “Discovery and biological evaluation of nitrofuranyl-pyrazolopyrimidine hybrid conjugates as potent antimicrobial agents targeting Staphylococcus aureus and methicillin-resistant S. aureus” (RSC Med Chem, 2025) can be followed below.

The structures appear in SMILES notation. ≈ marks a conversion by molar mass, not a printed value. Calls of active or inactive are those of the source. The calls are words filed in the database; no cut-off is given here. Some results are limits rather than exact numbers.

The subject of data set [1] is Staphylococcus aureus. Nature of the data set: Antibacterial activity against Staphylococcus aureus SA-K2192 overexpressing TetK by Alamar blue staining based analysis. It is filed as functional. (In general: Alamar Blue is a resazurin reagent that responds to reducing activity.)
The test system of data set [2] is Staphylococcus aureus. Nature of the data set: Antibacterial activity against Ciprofloxacin-sensitive Staphylococcus aureus […] by Alamar blue staining based analysis. It is filed as functional.
Data set [3] has as its system Staphylococcus aureus. Nature of the data set: Antibacterial activity against Staphylococcus aureus ATCC 29213 incubated for 24 hrs by Alamar blue staining based microdilution method. The format is functional.
The subject of data set [4] is Staphylococcus aureus. The data set is described as follows: Antibacterial activity against Staphylococcus aureus SA-1199B overexpressing NorA by Alamar blue staining based analysis. It is filed as functional.
In data set [5] the test system is Staphylococcus aureus. The data set is described as follows: Antibacterial activity against Staphylococcus aureus SA-K2191 overexpressing MsrA by Alamar blue staining based analysis. It is filed as functional.
Data set [6] relates to Staphylococcus aureus. Nature of the data set: Induction of morphological disruption in Staphylococcus aureus ATCC 29213 at 1 to 2 times MIC incubated for 2 to 6 hrs by SEM analysis. The format is functional, organism-based. The conditions noted are these: time 2-6 hrs. Put shortly:
(§1)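 Bacteria incubated for 2 h and 6 h at 1×, 2× and 4× MIC, with vancomycin and daptomycin at 1× and 2× MIC and untreated cells; cell morphology imaged by scanning electron microscopy.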

The test system of data set [7] is Staphylococcus aureus. Nature of the data set: Induction of morphological disruption in methicillin-resistant Staphylococcus aureus ATCC 15187 at 1 to 2 times MIC incubated for 2 to 6 hrs by SEM analysis. The format is functional, organism-based. Particulars: time 2-6 hrs. An outline of the steps: as §1
The test system of another data set is Escherichia coli. The data set is described as follows: Antibacterial activity against Escherichia coli ATCC 25922 incubated for 24 hrs by Alamar blue staining based microdilution method. It is filed as functional.
A short description of data set [8]: Cytotoxicity in human HepG2 cells incubated for 24 hrs by MTT assay. It is filed as toxicity, cell-based. An outline of the steps: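 HepG2 cells, 1 × 10^4 per well in DMEM/10% FBS, 24 h attachment; compounds 200 to 0.19 μg ml−1 for 24 h at 37 °C, 5% CO2; MTT 2.5 mg ml−1 for 3 h, formazan in DMSO, OD 570 nm; doxorubicin 10 μM control.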
(Formazan colour is commonly taken as a measure of viable cells.)

In data set [9] the test system is Staphylococcus aureus. The data set is described as follows: Antibacterial activity against methicillin-resistant Staphylococcus aureus ATCC 15187 incubated for 24 hrs by Alamar blue staining based microdilution method. The format is functional.
The test system of data set [10] is Staphylococcus aureus. Nature of the data set: Disruption of pre-formed biofilms of methicillin-resistant Staphylococcus aureus ATCC 15187 at 4 to 6 times MIC incubated for 24 hrs by absorbance based method relative to control. The format is functional.
In data set [11] the test system is Staphylococcus aureus. The data set is described as follows: Disruption of pre-formed biofilms of Staphylococcus aureus ATCC 29213 at 4 to 6 times MIC incubated for 24 hrs by absorbance based method relative to control. The format is functional.
Data set [12] deals with Staphylococcus aureus. Nature of the data set: Disruption of cell membrane integrity in Staphylococcus aureus ATCC 29213 assessed as red fluorescence at 2 times MIC incubated for 2.5 hrs by DAPI/PI staining based fluorescence microscopy. It is filed as functional, organism-based. An outline of the steps:
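Bacteria treated at 1× and 2× MIC, with vancomycin 2× MIC as control and an untreated blank; stained with DAPI (all cells) and propidium iodide (membrane-damaged cells); imaged by fluorescence microscopy, red PI signal taken as membrane damage.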

The test system of data set [13] is Staphylococcus aureus. The data set is described as follows: Inhibition of biofilm formation of Staphylococcus aureus ATCC 29213 at 0.5 times MIC incubated for 27 hrs by absorbance based method. It is filed as functional, organism-based.
In data set [14] the test system is Staphylococcus aureus. The data set is described as follows: Inhibition of biofilm formation of methicillin-resistant Staphylococcus aureus ATCC 15187 at 0.5 times MIC incubated for 27 hrs by absorbance based method. It is filed as functional, organism-based.
For data set [15], the system named is Staphylococcus aureus. The data set is described as follows: Antibacterial activity against methicillin-resistant Staphylococcus aureus ATCC 15187 infected in male […] mouse assessed as reduction in bacterial load in lung at 50 mg/kg measured after 24 hrs by colony counting method. It is filed as functional, organism-based. An outline of the steps: (§2)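 Mouse peritonitis model: 0.1 ml MRSA suspension (10^8 CFU ml−1) given intraperitoneally; treatment intraperitoneal at 50 or 100 mg kg−1 at 2 and 5 h post-infection, with saline and vancomycin (50 mg kg−1) controls; killed at 24 h; kidney and lung homogenates plated on Mueller–Hinton agar with 20 μg ml−1 ciprofloxacin, 24 h; CFU ml−1; unpaired t-test.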

Data set [16] deals with Staphylococcus aureus. The data set is described as follows: Antibacterial activity against methicillin-resistant Staphylococcus aureus ATCC 15187 infected in male […] mouse assessed as reduction in bacterial load in kidney at 50 mg/kg measured after 24 hrs by colony counting method. The format is functional, organism-based. Put shortly:
as §2

Regarding `O=C(O)c1cn(C2CC2)c2cc(N3CCNCC3)c(F)cc2c1=O` [CIPROFLOXACIN], the minimum inhibitory concentration (MIC) in the data set with Staphylococcus aureus [1] is 0.25 µg/mL (≈ 0.754 µM); with Staphylococcus aureus [2] it was 0.25 µg/mL (≈ 0.754 µM); with Staphylococcus aureus [3] it was 0.25 µg/mL (≈ 0.754 µM); with Staphylococcus aureus [4] it was 4.14 µg/mL (≈ 12.5 µM); in the data set on Staphylococcus aureus [5] it was 4.14 µg/mL (≈ 12.5 µM).

As for `CCCCCCCCCC(=O)N[C@@H](Cc1c[nH]c2ccccc12)C(=O)N[C@@H](CC(N)=O)C(=O)N[C@@H](CC(=O)O)C(=O)N[C@@H]1C(=O)NCC(=O)N[C@@H](CCCN)C(=O)N[C@@H](CC(=O)O)C(=O)N[C@H](C)C(=O)N[C@@H](CC(=O)O)C(=O)NCC(=O)N[C@H](CO)C(=O)N[C@@H]([C@@H](C)CC(=O)O)C(=O)N[C@@H](CC(=O)c2ccccc2N)C(=O)O[C@@H]1C`, the result in the data set with Staphylococcus aureus [6] and in the data set on Staphylococcus aureus [7] was Active.

Take `CCCc1nn(C)c2c(N3CCC(O)CC3)nc(-c3ccc([N+](=O)[O-])o3)nc12`: the MIC result in the data set with Escherichia coli was “inactive”. The MIC in the data set with Staphylococcus aureus [3] worked out at 16 µg/mL (≈ 41.4 µM); in the data set on Staphylococcus aureus [9], 0.5 µg/mL (≈ 1.29 µM). The IC50 at 24 h in data set [8] was above 50 µg/mL.

For the molecule `CCCc1nn(C)c2c(Nc3ccc(OC)cc3)nc(-c3ccc([N+](=O)[O-])o3)nc12`, in the data set on Escherichia coli, the MIC entry is “inactive”. Also, the MIC with Staphylococcus aureus [3] and with Staphylococcus aureus [9] was above 32 µg/mL each time. The same molecule displayed an IC50 at 24 h in data set [8] above 50 µg/mL.

Consider `CCCc1nn(C)c2c(NCc3ccc(OC)c(F)c3)nc(-c3ccc([N+](=O)[O-])o3)nc12`, for which the MIC entry with Escherichia coli is “inactive”. The MIC in the data set with Staphylococcus aureus [3] and in the data set with Staphylococcus aureus [9] was above 32 µg/mL throughout. Moreover, the half-maximal inhibitory concentration (IC50) at 24 h in [8] was above 50 µg/mL.

For the molecule `CCCc1nn(C)c2c(N3CCCCC3)nc(-c3ccc([N+](=O)[O-])o3)nc12`, in the data set with Escherichia coli, the MIC entry was “inactive”. Also, the minimum inhibitory concentration (MIC) with Staphylococcus aureus [3] and in the data set with Staphylococcus aureus [9] was above 32 µg/mL throughout. The molecule also gave an IC50 at 24 h in data set [8] above 50 µg/mL.

Consider `CCCc1nn(C)c2c(NC3CCOCC3)nc(-c3ccc([N+](=O)[O-])o3)nc12`, for which the MIC entry in the data set on Escherichia coli was “inactive”. Besides, the minimum inhibitory concentration (MIC) in the data set with Staphylococcus aureus [3] and against Staphylococcus aureus [9] was above 32 µg/mL in each case. Moreover, the IC50 at 24 h in data set [8] was above 50 µg/mL.

On to `CCCc1nn(C)c2c(N3CCN(c4ccncc4)CC3)nc(-c3ccc([N+](=O)[O-])o3)nc12`, for which, in the data set with Escherichia coli, the MIC entry was “inactive”. Moreover, the MIC was 1 µg/mL (≈ 2.23 µM) in the data set on Staphylococcus aureus [3] and 0.25 µg/mL (≈ 0.557 µM) in the data set with Staphylococcus aureus [9]. Also, the 50% inhibitory concentration (IC50) at 24 h in [8] is above 50 µg/mL.

`CCCc1nn(C)c2c(N3CCC(c4ccccc4)CC3)nc(-c3ccc([N+](=O)[O-])o3)nc12`: the MIC result in the data set on Escherichia coli was “inactive”. For the same molecule, the MIC with Staphylococcus aureus [3] and with Staphylococcus aureus [9] was above 32 µg/mL throughout. Further, in data set [8], the IC50 at 24 h is above 50 µg/mL.

With `CN[C@H](CC(C)C)C(=O)N[C@H]1C(=O)N[C@@H](CC(N)=O)C(=O)N[C@H]2C(=O)N[C@H]3C(=O)N[C@H](C(=O)N[C@H](C(=O)O)c4cc(O)cc(O)c4-c4cc3ccc4O)[C@H](O)c3ccc(c(Cl)c3)Oc3cc2cc(c3O[C@@H]2O[C@H](CO)[C@@H](O)[C@H](O)[C@H]2O[C@H]2C[C@](C)(N)[C@H](O)[C@H](C)O2)Oc2ccc(cc2Cl)[C@H]1O` [VANCOMYCIN], the outcome in the data set with Staphylococcus aureus [6], in the data set on Staphylococcus aureus [7], with Staphylococcus aureus [12], with Staphylococcus aureus [15] and in the data set with Staphylococcus aureus [16] was Active. The minimal inhibitory concentration (MIC) against Staphylococcus aureus [1] was found to be 0.56 µg/mL (≈ 0.386 µM); against Staphylococcus aureus [2], 0.25 µg/mL (≈ 0.173 µM); in the data set with Staphylococcus aureus [4], 0.25 µg/mL (≈ 0.173 µM); in the data set on Staphylococcus aureus [5] it was 0.25 µg/mL (≈ 0.173 µM). Also, the Activity with Staphylococcus aureus [10] and with Staphylococcus aureus [11] was 40% in each case. The inhibition result with Staphylococcus aureus [13] and in the data set on Staphylococcus aureus [14] was “inactive” each time.

What is called MIC is the least concentration at which growth counts as inhibited. The term IC50 denotes the concentration at which inhibition is half-maximal.
